# Shown are actives, neighbours in structure and some others; about 3.5% of the full set was active somewhere.
# MITF TRPM1 HTS = activators of MITF-driven TRPM1 promoter reporter, primary screen, cell-based, SK-MEL-5, luciferase, single point; AID 588334, 2011; 300,000 tested, 0.75% active; SK-MEL-5 TRPM1-promoter luciferase, 24 h; % of positive control, neutral wells = 0; activation, % at 12.5 µM;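 active = mean activation of at least 80% with every replicate also reaching 80%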;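 also: 0% = neutral control wells and 100% = parthenolide positive control wells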
# ERAP1 HTS inh = human ERAP1 aminopeptidase inhibitors, primary screen, biochemical, single point, plate reader | Endoplasmic reticulum aminopeptidase 1 (Homo sapiens), Q9NZ08 | recombinant ERAP1, Leu-AMC fluorescence, 60 min | 340,000 tested, 0.15% active | AID 652197, 2013 | inhibition, % at 10.7 µM;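 active = mean replicate inhibition of at least 30%, or all replicates individually reaching that 30% level; inactive = mean below 30% and not every replicate reaching it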;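 also: 0% = neutral control wells and 100% = L-leucinethiol positive control wells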
# Wnt bcat act = Wnt/beta-catenin pathway activators, primary screen, cell-based, plate reader, single point; Wnt/beta-catenin reporter cell assay, activator; activation, % at 9.35 µM; 300,000 tested, 1.2% active; in the data active = activation above about 30%, passing the limit was not always enough;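 also: 0% = neutral control wells and 100% = positive control wells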
# Cneo AK release = Cryptococcus neoformans cell lysis inducers, primary screen, AK release luminescence, single concentration. lysis activity, % at 15 µM. C. neoformans lysis, adenylate kinase release luminescence, 4 h; normalised: neutral wells 0, clomiphene wells 100. AID 651654, 2012. 360,000 tested, 0.2% active;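 active = mean lysis activity across replicates of at least 80%, whatever share of replicates individually reach that level; inactive = mean lysis activity below 80%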
#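 Assay system: log-phase C. neoformans yeast / Quantity: yeast cell density of 5 × 10^6 cells/mL / Medium: fresh YPD growth medium / Compound: single dose / Timing: static 4 h at 37 °C with compound, 1 h detection / Measured by: adenylate kinase release luminescence / Read-out: lysis from increased AK signal / Benchmarks: Clomiphene as positive lysis control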
# HIV Env fusion = inhibitors of HIV-1 Env-driven cell-cell fusion, primary screen, HeLa-JRFL effector, CEM21 target cells, luciferase | AID 651610, 2012 | inhibition, % at 12.3 µM | 360,000 tested, 1.1% active;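 active = mean replicate inhibition score of at least 50 and every replicate individually at or above 50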;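 also: 0% = plate neutral controls and 100% = maraviroc near 300 nM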
# esBAF inh = Bmi1 luciferase reporter increase in mESCs, primary screen, esBAF inhibitor project, mouse ES cells, Bmi1 luciferase knock-in, single point; 24 h; 100% = twice the neutral-well signal; reporter increase, % at 12.5 µM; 350,000 tested, 2% active; AID 602393, 2012; in the data active = activation above about 40%;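 also: 0% = median of the plate's neutral control wells and 100% = double that signal; a rise in the Bmi1 reporter signal indicates esBAF inhibition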
# Active calls of the source: *; nt = no result given; [ ] = dose if it differs, or a comment.
SMILES,MITF TRPM1 HTS,ERAP1 HTS inh,Wnt bcat act,Cneo AK release,HIV Env fusion,esBAF inh
O=C(NCc1ccccc1)[C@@]1(CCS(=O)(=O)c2ccccc2)COC(c2ccc(OCCCO)cc2)=N1,nt,2.1,nt,-4.1,-10.9[16.7 µM],nt
O=C(c1ccc(F)cc1)c1ccc(N2CCCC2)cc1,54.5,nt,5.1,nt,nt,65.3*
O=C(C[C@@H]1CC[C@H]2[C@@H](COC[C@H](O)CN2C(=O)c2ccc(F)cc2)O1)Nc1ccc(-c2ccccc2)cc1,nt,-0.6,nt,-0.2,16.4[16.7 µM],7.9
O=C(C[C@@H]1C=C[C@H](NC(=O)CC2CC2)[C@@H](CO)O1)NCc1ccccc1,nt,0.1,nt,nt,nt,nt
C[C@H](CO)N1C[C@H](C)[C@@H](CN(C)Cc2ccc3c(c2)OCO3)OCCCC[C@H](C)Oc2ccc(NS(=O)(=O)c3ccccc3)cc2C1=O,nt,-2.8,nt,-4.0,-10.4[16.7 µM],-2.1
O=C(Nc1nc2ccc(F)cc2s1)c1cccs1,46.0,0.8,56.9*,nt,-121.7,nt
O=C(c1ccccc1)N1CC2(C1)[C@H](c1ccccc1)[C@@H](CO)N2Cc1cccnc1,nt,2.1,nt,nt,nt,nt
O=C(NC(=S)NC1CCCCCCCCCCC1)c1cccnc1,-2.6,nt,-3.9,0.6,nt,-2.4
S=C(Nc1ccccc1Cl)N1CCCC1,-0.4,2.9,1.1,13.3,1.1,nt
Cc1ccc(SCC(=O)Nc2ccc(N3CCN(c4ccccc4)CC3)c(F)c2)cc1,nt,nt,nt,-0.6,-63.7,-1.1
O=C(N[C@@H]1CC[C@H](CCNS(=O)(=O)c2ccccc2Cl)O[C@@H]1CO)c1ccc(F)cc1,nt,-3.2,nt,1.1,-3.2[16.7 µM],2.1
CN1CC(c2ccccc2Cl)C2(COc3ccccc3C2=O)C12C(=O)Nc1ccccc12 (centres undefined),-5.8,nt,-2.6,44.2,78.2*,-2.4
O=C(c1nnsc1S(=O)c1ccc(Cl)cc1)N1CCOCC1 (centres undefined),-87.6,1.1,-7.5,1.1,-3.1,-86.8
COc1cccc(S(=O)(=O)N(C)C[C@H]2OCc3ccccc3-c3c(n(C)c4ccccc34)C(=O)N([C@H](C)CO)C[C@@H]2C)c1,nt,-0.5,nt,2.2,38.4[16.7 µM],6.7
COCCNC(=O)C[C@@H]1CC[C@@H]2[C@H](COC[C@H](O)CN2S(=O)(=O)c2ccccc2F)O1,nt,-2.8,nt,0.9,2.8[16.7 µM],-3.3
Cc1ccc(C(=O)Nc2ccc(SC(F)F)cc2)s1,83.3*,1.0,11.0,-5.4,-216.3,nt
c1ccc(CCCNc2ncnc3nc[nH]c23)cc1,nt,-3.9,2.3,-1.0,-25.4,21.4
COc1ccc(C2C3=C(CC(C)(C)CC3=O)Oc3ncn(Cc4ccccc4)c(=N)c32)cc1 (centres undefined),-4.7,nt,nt,0.9,60.9*,-13.7
CCCCNC(=O)c1nnn(-c2ccccc2)c1N,29.6,nt,nt,2.8,-21.9,43.2*
N#CCCN(C(=O)CSc1ccc2c(c1)OCCO2)c1ccccc1,nt,nt,-4.1,-1.0,-125.7,-1.2
CCCCCc1ccc(OCCCC[n+]2ccccc2)c(CCCCC)c1,-87.8,nt,nt,nt,nt,nt
O=C(NCc1ccco1)c1ccc2ccccc2c1,90.4*,nt,nt,-26.6,nt,72.0*
O=S(=O)(c1ccc(NC(=S)NCc2cccnc2)cc1)N1CCCCC1,nt,4.3,46.6*,-1.4,25.4,nt
Cc1nnc2sc(-c3ccc(N(C)C)cc3)nn2c1=O,108.7*,-2.6,24.4,-10.2,-22.4,-11.4
